The source of these data is ChEMBL document CHEMBL4513216, “Probing the Open Global Health Chemical Diversity Library for Multistage-Active Starting Points for Next-Generation Antimalarials” (ACS Infect Dis, 2020).

The nature of the data set: Toxicity liver stage against HepG2, at 10uM. It counts as cell-based. Also noted: test concentration 10 uM, cell line HepG2-A16-CD81EGFP. The following applies: human, HepG2-A16-CD81EGFP cells; read-out: INHIBITION
The gist of the method:
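Uninfected HepG2-A16-CD81EGFP cells, 3 × 10^3 per well, 1536-well, plated on prespotted compound at 10 μM final, parasite-free screening media added to match infected plates; puromycin 10 μM positive, DMSO 0.5% negative; run in parallel with 48 h PbLuc assay at 37 °C, 5% CO2; viability by CellTiter-Glo luminescence, normalized to controls.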

Consider `O=C(c1ccc(-n2cccn2)nc1)N1CCCC(c2cnccn2)C1` (stereo not given), for which the cytotoxicity at 10 µM is 4.32%.

Consider `Cc1cc(C(=O)NCc2cccnc2N(C)C)c(C)o1`, for which the cytotoxicity at 10 µM is -9.51%.

As to `COc1ccc(OCc2noc(CN(C)C3CCS(=O)(=O)C3)n2)cc1` (stereo not given), the cytotoxicity at 10 µM came out at 12.5%.

With `Cc1nc(NS(=O)(=O)c2ccc(C)c(Br)c2)no1`, the cytotoxicity at 10 µM stood at 11.2%.

As for `O=C(C1CCS(=O)(=O)CC1)N1CCC(Cc2ccc(F)cc2)CC1`, the cytotoxicity at 10 µM is -41.9%.

Regarding `CSC(C)C(=O)N1CCCN(Cc2cscn2)CC1` (stereo not given), the cytotoxicity at 10 µM was -2.19%.

As to `Cn1ncc2c1CCCN(C(=O)C1CCCC1)C2`, the cytotoxicity at 10 µM is 4.13%.

Turning to `CCS(=O)(=O)N1CCc2cc(C(=O)NC)c(NCC(C)C)nc2CC1`, the cytotoxicity at 10 µM was -149%.

Turning to `CCCN1CCN(C(=O)c2ccc(Cn3cc(Br)cn3)cc2)CC1`, the cytotoxicity at 10 µM was -6.11%.

In the case of `Cc1cccc(C(C)CNC(=O)N2CCOCC3(CCOCC3)C2)c1` (stereo not given), the cytotoxicity at 10 µM came out at 8.84%.

On to `CN1CC[C@H](N(Cc2ccccc2)Cc2ccccc2)C[C@H](O)C1`, for which the cytotoxicity at 10 µM was -5.96%.

`O=C(Cn1nc2ccccc2n1)N1CCCn2cncc2C1`: the cytotoxicity at 10 µM is 1.87%.

On to `Cc1ccc2nc(C)cc(NCCNS(=O)(=O)c3cccnc3)c2c1`, for which the cytotoxicity at 10 µM was found to be 13.5%.

Take `CN(C)[C@@H]1CO[C@H](CNC(=O)c2ccccc2)[C@H]1O`: the cytotoxicity at 10 µM is -1.9%.

As for `Cn1ccnc1C1CCN(S(=O)(=O)c2ccc3c(c2)OCCO3)CC1`, the cytotoxicity at 10 µM is -13.5%.

Regarding `O=C(CO)N1CCCC2(CCC(=O)N(CC3CC3)C2)C1` (stereo not given), the cytotoxicity at 10 µM was determined as 5.75%.

Turning to `O=C(NCC1(N2CCOCC2)CCSC1)Nc1cn[nH]c1` (stereo not given), the cytotoxicity at 10 µM came to 9.37%.

As for `O=C(NCc1ccco1)C1CCCN1Cc1nc(-c2ccco2)no1` (stereo not given), the cytotoxicity at 10 µM is -6.46%.

As to `Cc1ccccc1CNC(C)c1ccc(OCC(=O)NC2CC2)cc1` (stereo not given), the cytotoxicity at 10 µM is -6.97%.

As to `CCn1cc(CNCC(c2ccc(C)s2)N2CCOCC2)cn1` (stereo not given), the cytotoxicity at 10 µM is -8.65%.

As to `CCCc1nnc(N2CCN(Cc3ccccc3OC)CC2)o1`, the cytotoxicity at 10 µM was -12%.

Regarding `Cc1noc(-c2ccc(N3CCCC(C(=O)O)C3)nc2)n1` (stereo not given), the cytotoxicity at 10 µM was -2.38%.

For the compound `CCN(CC)C(=O)c1cc(C2(C)CCN(C(C)=O)CC2)nc(C)n1`, the cytotoxicity at 10 µM was determined as 5.27%.

For the compound `COc1cccc(NC(=O)Nc2ccc3c(c2)CC(=O)N3)c1`, the cytotoxicity at 10 µM was -2.35%.

On to `Cc1ncsc1C(=O)N(C)CCc1ccncc1`, for which the cytotoxicity at 10 µM was -3.81%.

For `Cc1cc2ccncc2n1CC1(O)CCN(C(=O)c2ccccn2)CC1`, the cytotoxicity at 10 µM stood at 0.166%.

For the compound `CCNc1cc2c(nn1)CCN(C(=O)C(C)c1c(C)noc1C)C2` (stereo not given), the cytotoxicity at 10 µM is -4.05%.

As for `O=C(Cn1ccc2cc(Br)ccc21)NCc1ccc(C(=O)O)cc1`, the cytotoxicity at 10 µM was found to be 9.6%.

For the compound `CN(C)C(=O)CN1CCC2(CC1)CN(S(C)(=O)=O)Cc1ccccc1O2`, the cytotoxicity at 10 µM turned out to be 0.56%.

On to `Cc1c(S(=O)(=O)N2CCOCC2)cc2c(C)cc(=O)n3c2c1CCC3`, for which the cytotoxicity at 10 µM is 3.36%.

On to `CC(C)NC(=O)C1CCc2nnc(CNC(=O)c3cccnc3)n21` (stereo not given), for which the cytotoxicity at 10 µM is 6.94%.

Regarding `Cc1cnc(N2CCC3(CC2)CC(NC(=O)N(C)C)CO3)nc1` (stereo not given), the cytotoxicity at 10 µM was 6.31%.

For the compound `COc1ccc(C[C@H]2CN(C(=O)CS(C)(=O)=O)CC[C@H]2OC)cc1`, the cytotoxicity at 10 µM was 2.64%.

Regarding `CN1CCOC(C)(C(=O)N2CCSCC2)C1` (stereo not given), the cytotoxicity at 10 µM is -9.71%.

On to `CC(C)Nc1nc(-c2ccccc2)nc2c1CCN(C(=O)C1CC1)CC2`, for which the cytotoxicity at 10 µM is -108%.

On to `O=C(C1=CCCC1)N1C[C@@H]2COC[C@]2(COCC2CC2)C1`, for which the cytotoxicity at 10 µM is -96.2%.

Regarding `c1cnc(N2CCC(c3nccn3CC3CC3)CC2)nc1`, the cytotoxicity at 10 µM is -7.28%.

`O=C(c1cccnc1O)N1CCN(CCc2cccs2)CC1`: the cytotoxicity at 10 µM was -8.86%.

With `Cn1c(CS(=O)(=O)c2ccc(Cl)cc2)cc(=O)n(C)c1=O`, the cytotoxicity at 10 µM worked out at 7.5%.

For `Cc1cc(C(=O)NCc2ccnc(N3CCN(C)CC3)c2)no1`, the cytotoxicity at 10 µM was -6.63%.

In the case of `O=C(c1ccc(=O)[nH]c1)N1C[C@H]2CC[C@@H](C1)N(Cc1ccccc1)C2`, the cytotoxicity at 10 µM was -100%.

For `Cc1ccc(-c2nc(CN3CCN(S(=O)(=O)N(C)C)CC3)cs2)o1`, the cytotoxicity at 10 µM was determined as 6.81%.

`CN(C)CCn1c2c(ccc1=O)CCN(Cc1cnn(C)c1)CC2`: the cytotoxicity at 10 µM is -2.65%.

`CCn1cc(S(=O)(=O)N(C)Cc2c(Br)cnn2CC)c(C)n1`: the cytotoxicity at 10 µM was 3.3%.

Consider `CNc1cc(C)nc(NCc2cc(C)cc3c(C)c(C)[nH]c23)n1`, for which the cytotoxicity at 10 µM was -29%.

On to `NC1CCc2nc(-c3ccncc3)nc(Nc3cccc(F)c3)c2C1` (stereo not given), for which the cytotoxicity at 10 µM is 26.4%.

Turning to `COCCC(=O)N1CCCC(CCC(=O)NCc2cccc(OC)c2)C1` (stereo not given), the cytotoxicity at 10 µM was found to be 23.1%.

Consider `Cc1ccc(O)c(CNC2CCc3nc(C(C)C)nn3C2)n1` (stereo not given), for which the cytotoxicity at 10 µM was -8.54%.

Regarding `O=C(NC1(c2nnn(Cc3ccncc3)n2)CCCC1)c1ccccc1`, the cytotoxicity at 10 µM was determined as 21%.

As for `Cc1ccc(-c2nc(CNC3CCc4ncnn4C3)cs2)cc1` (stereo not given), the cytotoxicity at 10 µM was -9.27%.

As to `CCc1ccc(-n2nnc(C(=O)O)c2-c2ccccn2)cc1`, the cytotoxicity at 10 µM was -1.92%.

Regarding `O=C(c1cncc(N2CC[C@@]3(O)CCNC[C@H]3C2)n1)N1CCCC1`, the cytotoxicity at 10 µM is -8.19%.

`CN(C)CCNC(=O)c1ccc(OC2CCN(CC3CC3)CC2)c(Cl)c1`: the cytotoxicity at 10 µM was -6.26%.

With `Cn1c(CCC(=O)N2CCCC3(CNC(=O)O3)C2)nc2cccnc21` (stereo not given), the cytotoxicity at 10 µM worked out at 2.3%.

For `CS(=O)(=O)CCn1ccc(NC(=O)CCc2cccc(F)c2)n1`, the cytotoxicity at 10 µM was -7.37%.

Turning to `CCNC(=O)NC1CN(CC(=O)NCc2ccccc2C)C[C@@H]1OC` (stereo not given in full), the cytotoxicity at 10 µM is -1.6%.

In the case of `CCNC(=O)CN(CC)Cc1nc2c(F)cccc2n1CC`, the cytotoxicity at 10 µM was 9.57%.

On to `CCOCC(=O)N(Cc1ccco1)c1ccc(OC)c(F)c1`, for which the cytotoxicity at 10 µM is -2.75%.

With `O=C(c1cc[nH]n1)N1CCc2ncnc(NCc3ccccn3)c2CC1`, the cytotoxicity at 10 µM was -10.5%.

Take `O=C(CSc1ccccn1)N1CCN(CCO)[C@@H]2CS(=O)(=O)C[C@@H]21`: the cytotoxicity at 10 µM worked out at 9.87%.

Regarding `Cn1cc([C@@H]2CN(S(=O)(=O)c3cccs3)C[C@H]2N)c2ccncc21`, the cytotoxicity at 10 µM is 1.44%.

`COc1ccc(CNC(=O)NC2CCN(CC3CCCC3)CC2)cn1`: the cytotoxicity at 10 µM is -8.01%.

In the case of `CN(C)C(=O)N1CCN(c2ccc(Cl)nn2)C(=O)C1`, the cytotoxicity at 10 µM was 9.1%.

`CNS(=O)(=O)Cc1ccc(CNC(=O)c2ccc(C)[nH]c2=O)cc1`: the cytotoxicity at 10 µM is -3.3%.

With `Cc1nc(CNC(=O)c2cc(COc3ccccc3)[nH]n2)n[nH]1`, the cytotoxicity at 10 µM was 8.52%.

As to `CN1C[C@@H]2COC[C@]2(C(=O)NCCc2cccs2)C1`, the cytotoxicity at 10 µM was found to be 8.1%.

Turning to `CSc1ccccc1C(=O)NCc1cc2n(n1)CCCN(CC(C)C)C2`, the cytotoxicity at 10 µM came to 3.05%.

On to `O=C(CN1CCCC1)N1CCCC1c1nc(O)cc(-c2ccccn2)n1` (stereo not given), for which the cytotoxicity at 10 µM is -10.7%.

Turning to `CN(CCO)C(=O)Nc1ccn(-c2cccc(C(F)(F)F)c2)n1`, the cytotoxicity at 10 µM was 4.16%.

On to `CCc1nc(CN(C)CC2CCN(CC(C)O)CC2)no1` (stereo not given), for which the cytotoxicity at 10 µM is -10.3%.

As for `O=C(Nc1ccccc1Cn1cncn1)C1CCN(C2CCCCC2)C1` (stereo not given), the cytotoxicity at 10 µM is -5.14%.

Regarding `Cc1ccc(NCCCNC(=O)NCC2CCS(=O)(=O)C2)nc1` (stereo not given), the cytotoxicity at 10 µM is 17.2%.

As to `CC(NC(=O)Nc1ccncc1)c1ccc2c(c1)CC(=O)N2` (stereo not given), the cytotoxicity at 10 µM was -5.76%.

In the case of `CNc1cc(C2CCCN2Cc2ccccc2OCC(=O)O)ccn1` (stereo not given), the cytotoxicity at 10 µM is -0.645%.

As to `CCN1CCN(C)C2(CCN(Cc3cccc(C)n3)CC2)C1=O`, the cytotoxicity at 10 µM came to 2%.

Take `Cc1nc(CCCNC(=O)C2CC(=O)N(C3CCCC3)C2)sc1C` (stereo not given): the cytotoxicity at 10 µM was found to be 3.01%.

For `COc1cccc2sc(N3CC(OC(C)=O)C3)nc12`, the cytotoxicity at 10 µM is -6.67%.

As to `CC1(C)CN(C(CNS(N)(=O)=O)c2ccc(Cl)cc2)CCO1` (stereo not given), the cytotoxicity at 10 µM turned out to be 6.88%.

With `Cc1noc(C[C@@H]2COC[C@H]3CN(S(C)(=O)=O)C[C@@H]23)n1`, the cytotoxicity at 10 µM was found to be 12.2%.

`CCn1nccc1CN(C)c1[nH]cnc2nc(C)nc1-2`: the cytotoxicity at 10 µM was -7.97%.

In the case of `O=C(NCC1CCCO1)c1c(-n2cnnn2)sc2c1CCC2` (stereo not given), the cytotoxicity at 10 µM is -16.3%.

As to `COc1cc(CN2CCCC2)ccc1Oc1ncccc1C(F)(F)F`, the cytotoxicity at 10 µM came to 0.96%.

Consider `COCCC(=O)N1C[C@H]2CN(Cc3cccc(C)c3)C(=O)[C@H]2C1`, for which the cytotoxicity at 10 µM came out at 2.05%.

`O=C1CCCN1CC1CCCCN1C(=O)Nc1cccc(F)c1` (stereo not given): the cytotoxicity at 10 µM was -1.8%.

Regarding `Cc1ccc(OCCN(C)Cc2nccn2C)c(C)c1`, the cytotoxicity at 10 µM came out at 5.51%.

In the case of `CCc1nnsc1C(=O)N(C)Cc1nnc2n1CCC2`, the cytotoxicity at 10 µM was -0.862%.

In the case of `Cc1cnc(N2C[C@@H]3CN(Cc4ccco4)CCC[C@]3(C(=O)O)C2)nc1`, the cytotoxicity at 10 µM turned out to be 7.25%.

On to `COc1ccc(N2CCC(N3CCOC(C(F)(F)F)C3)CC2)cc1` (stereo not given), for which the cytotoxicity at 10 µM was -20.5%.

As to `Cc1cccc(NC(=O)c2ccc(OCc3nnnn3C)cc2)n1`, the cytotoxicity at 10 µM is -34.1%.

As for `Cc1cccc(CN2CCCC2(C(N)=O)c2cnccn2)n1` (stereo not given), the cytotoxicity at 10 µM is -21.9%.

With `CCOc1ncccc1CNCc1c(C)nn(C)c1N(C)C`, the cytotoxicity at 10 µM is -1.35%.

Take `CN(C)C(C(=O)NCC1(O)CCCCC1)c1cccc(F)c1` (stereo not given): the cytotoxicity at 10 µM is -2.07%.

Turning to `Cc1nonc1CC(=O)N1CCC2(CCCN(C3CCOCC3)C2=O)C1` (stereo not given), the cytotoxicity at 10 µM was -95.3%.

Regarding `CC(C)(C)n1ncc2c1CCCC2NCc1ccc2c(c1)OCCO2` (stereo not given), the cytotoxicity at 10 µM turned out to be 1.7%.

As to `Cc1cc(-c2cnn(CCNC(=O)C3CCCO3)c2C2CC2)on1` (stereo not given), the cytotoxicity at 10 µM was -4.07%.
